Rpn11 inh: blocks the human proteasome subunit Rpn11 | inhibition, % at 20 µM | actives 0.59% (n = 360,000) | human 26S proteasome, Ub4-pepOG fluorescence polarization; 20S core pre-blocked with epoxomicin | O00487;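 active = inhibition at 20 µM, scaled to each plate's controls, above about 33%, limit read from the data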
Target sequence (O00487 whole entry, looked up): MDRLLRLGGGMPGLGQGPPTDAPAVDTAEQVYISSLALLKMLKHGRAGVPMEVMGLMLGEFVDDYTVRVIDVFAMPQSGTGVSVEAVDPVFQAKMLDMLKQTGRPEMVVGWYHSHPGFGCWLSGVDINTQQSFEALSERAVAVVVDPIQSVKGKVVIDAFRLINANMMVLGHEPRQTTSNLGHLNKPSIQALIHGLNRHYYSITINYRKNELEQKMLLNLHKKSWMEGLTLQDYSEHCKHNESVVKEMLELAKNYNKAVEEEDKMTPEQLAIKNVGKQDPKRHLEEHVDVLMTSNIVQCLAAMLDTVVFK
HNF4A DNA FP: change in binding of human HNF4 alpha to DNA; P41235; HNF4a-FITC DNA binding, fluorescence polarization, 1 h; activity change, % at 10 µM; actives 0.3% (n = 360,000); in the data active = activity change above about 30%, passing the limit was not always enough
CSN inh: CSN deneddylation inhibition; inhibition, % at 12.5 µM; actives 0.38% (n = 360,000); AID 651999; Q92905; Purified CSN, SCF-Nedd8-OG deneddylation, fluorescence polarization;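 active = pattern-corrected inhibition above about 35%, with an unprinted fluorescence ratio check between 0.5 and 1.5, limit read from the data, passing the limit was not always enough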;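 also: 0% = enzyme with substrate and 100% = substrate without enzyme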
Target sequence (Q92905 whole entry, looked up, one chain of several): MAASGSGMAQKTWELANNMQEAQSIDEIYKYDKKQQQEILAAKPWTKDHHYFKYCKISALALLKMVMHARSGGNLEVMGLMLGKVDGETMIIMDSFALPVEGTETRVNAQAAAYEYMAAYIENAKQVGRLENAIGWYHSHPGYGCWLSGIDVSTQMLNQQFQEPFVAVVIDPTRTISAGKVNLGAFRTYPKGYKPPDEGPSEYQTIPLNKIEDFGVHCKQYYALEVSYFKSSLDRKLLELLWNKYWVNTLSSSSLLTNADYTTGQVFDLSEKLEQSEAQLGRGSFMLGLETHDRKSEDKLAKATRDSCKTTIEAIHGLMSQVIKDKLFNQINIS
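Test system: purified human Csn5 enzyme expressed in HEK293T cells. Amount: 0.24 nM enzyme. Reagent: SCFSkp2-Nedd8OG substrate at 10 nM final. Schedule: 90 min incubation of compound, enzyme and substrate at room temperature. Detection: fluorescence polarization. Read-out: % inhibition of substrate cleavage by Csn5.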
TPT1 inh: C. albicans TPT1 enzyme inhibition; recombinant caTPT1, FP RNA substrate dephosphorylation; inhibition, % at 5 µM; actives 0.81% (n = 300,000);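 active = inhibition above the mean of all tested compounds plus 3 SD, set per screening campaign, cut at about 24% in these data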;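 also: plate controls were DMSO alone for no effect and ferristatin control at 100 nM for full effect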
Rin1 Abl inh: inhibitors of human Rin1-Abl protein interaction | P00519+Q13671 | TR-FRET Rin1/Abl binding, biochemical | inhibition, % at 7.35 µM | actives 0.4% (n = 360,000); in the data active = inhibition above about 5%, passing the limit was not always enough
Neddyl block: inhibitors of human cullin neddylation. P61081+Q13564. TR-FRET cullin neddylation, biochemical. inhibition, % at 25 µM. actives 0.58% (n = 360,000). AID 651699; in the data active = inhibition above about 36%
The depositor's hits bear a star; · = no result shown. This is a sample that favours compounds with a hit; in the whole collection about 2.4% have one here.

SMILES	Rpn11 inh	HNF4A DNA FP	CSN inh	TPT1 inh	Rin1 Abl inh	Neddyl block
CC1CCN(C(=O)CSc2nc(N)c3c4c(sc3n2)CN(C)CC4)CC1	25.9	0.2	1.1	·	1.0	35.3
NC(=O)c1ccccc1NC(=O)c1cccc(C(=O)Nc2ccccc2C(N)=O)n1	3.1	3.2	35.2*	-2.3	-3.6	23.2
CCOc1ccc2c(c1)S/C(=C\c1cccs1)C(=O)N2	30.2	7.9	39.5*	11.0	-1.1	30.3
O=S(=O)(Nc1nc2ccccc2nc1N1CCc2ccccc2C1)c1ccc(Br)cc1	-18.1	-5.2	-3.7	-0.2	-4.1	60.7*
COc1ccc(-c2nc3c4ccccc4ccn3c2CC2CCCCC2)cc1OC	15.8	4.9	0.9	·	1.0	21.8
O=c1cc(-c2ccc(O)c(O)c2)oc2cc(O[C@@H]3O[C@H](CO)[C@@H](O)[C@H](O)[C@H]3O)cc(O)c12	-1.7	-6.7	5.0	·	24.0*	-30.7
CCOC(=O)C1CCN(c2cc(=O)n(C3CCCCC3)c(=O)[nH]2)CC1	-4.4	39.9*	1.5	-4.1	-2.1	-2.7
CC1(C)CN(C(=S)Nc2ccc(F)cc2F)C1=O	13.7	-0.1	-0.9	-0.6	1.7	-10.8
CCCCC(=O)Nc1ccc(C(=O)Nc2ccc(S(=O)(=O)Nc3nccc(C)n3)cc2)cc1	-2.2	0.4	-4.0	-0.7	1.2	16.0
CCOC(=O)c1cccc(N/C=C/C(=O)c2ccc(OC)c(OC)c2)c1	5.0	1.4	92.2*	5.5	0.0	15.3
O=c1c(O)c(-c2ccc(O)cc2)oc2cc(O)cc(O)c12	2.4	4.9	1.0	-3.1	3.4	-28.5
CC1=C(C(=O)N2CCCCCC2)CC(CC(=O)NC(c2ccccc2)c2ccccc2)C(=O)N1Cc1ccccc1 (configuration not stated)	10.1	1.2	-4.1	·	-3.5	-3.3
CN=C1S/C(=C\c2ccc(O)c(OC)c2)C(=O)N1C	11.9	3.0	6.8	2.2	-5.6	-25.1
Cc1ccc(C(=O)CSc2nnc(CNc3nc(-c4ccccc4)cs3)n2C)cc1	5.6	114.5*	-4.9	3.3	-4.0	-10.7
CCCSc1nnc(NC(=O)CSc2sc3c(O)cc(=O)[nH]c3c2C#N)s1	4.1	1.6	0.0	17.7	2.0	-4.9
CC(=O)Oc1ccc(-c2cc3c(OC(C)=O)cc(OC(C)=O)cc3oc2=O)cc1	19.3	10.3	9.8	19.3	-1.8	·
O=C(CSc1nc2sc3c(c2c(=O)n1-c1ccccc1)CCCC3)N/N=C/c1ccccc1C(=O)O	10.6	-1.1	49.8*	0.2	2.8	7.4
CCn1cc(S(=O)(=O)Nc2ncccn2)cn1	1.0	-1.2	2.3	-0.3	-1.1	-1.0
N#Cc1c(-c2cccc(Br)c2)cc(-c2ccco2)[nH]c1=O	11.9	-9.1	35.7*	4.2	-0.2	·
CCOC(=O)C1=C(CSc2nc(-c3ccccc3)ccc2C#N)OC(N)=C(C#N)C1c1ccccc1 (configuration not stated)	·	39.3*	38.8*	20.5	3.1	29.1
CC(C)(C)/C(O)=C/c1nc2ccccc2[nH]c1=O	-1.3	1.6	-0.8	0.1	-2.1	2.3
COC(=O)c1sccc1NC(=O)c1ccc(C#N)cc1	60.8*	3.0	8.5	1.1	3.7	-11.5
CCOC(=O)N1CCN(CC(=O)Nc2cc(OC)c(OC)cc2C#N)CC1	-4.5	1.3	-2.0	2.1	-0.1	3.1
Oc1c(C(c2ccccc2)N2CCOCC2)ccc2ccccc12 (configuration not stated)	-3.4	-1.4	6.5	·	0.0	41.5*
Cc1ccc(CNC(=O)CSc2nc3[nH]ncc3c(=O)[nH]2)cc1	-6.8	-5.1	-2.1	-2.0	1.2	-4.7
SMILES	Rpn11 inh	HNF4A DNA FP	CSN inh	TPT1 inh	Rin1 Abl inh	Neddyl block
Cc1cc(C)nc(NC(=O)NC(=O)c2ccccc2)n1	3.9	3.5	-2.8	-3.8	0.2	9.6
Cc1ccc(C(=O)Nc2scc(-c3ccccc3)c2C(=O)O)cc1	-3.4	0.1	0.8	-1.9	-3.3	41.5*
CCOC(=O)N1CCN(c2cc(=O)n(C3CCCCC3)c(=O)[nH]2)CC1	-1.0	1.2	-0.3	-3.9	0.3	-0.9
CC1=C(C(=O)N(C)C)CC(CC(=O)NC2CCCC2)C(=O)N1Cc1ccccc1 (configuration not stated)	3.9	-0.4	2.8	·	-3.5	-3.4
O=C1OCCC1=COCCCCCOC=C1CCOC1=O	2.1	-3.2	1.0	·	2.5	-6.6
O=C(Nc1cccc(F)c1)c1cccnc1	0.6	2.0	-4.2	·	-4.2	0.6
CCOC(=O)CC1C(=O)NCCN1c1nc2ccc(C)cn2c(=O)c1/C=C1\SC(=S)N(CC(C)C)C1=O (configuration not stated)	·	84.9	91.2	121.7*	-1.4	-22.9
Nc1nc(NCC(=O)O)nc(NC2CCCCC2)c1[N+](=O)[O-]	-1.6	46.0*	1.4	·	1.9	-12.0
COC(=O)c1cc(C(=O)OC)[nH]n1	-3.9	0.0	-0.6	-0.1	-0.6	-0.2
CCN(CC)CCN(Cc1cc2cc3c(cc2[nH]c1=O)OCO3)C(=S)NCc1ccco1	5.5	-0.9	35.1*	-3.8	0.9	24.3
Cc1ccc(/C=C2\SC(=S)N(/N=C/c3cc([N+](=O)[O-])ccc3O)C2=O)o1	45.6*	-44.2	56.1*	7.1	-1.2	-28.7
CCOC(=O)CC1C(=O)NCCN1c1nc2ccc(C)cn2c(=O)c1/C=C1\SC(=S)N(C(C)CC)C1=O (configuration not stated)	·	·	·	137.0*	·	·
Cc1cc(C)nc(Sc2ccc(/C=C(\C#N)C(=O)Nc3ccccc3)o2)n1	13.0	71.3*	9.2	11.3	1.3	-26.7
CN(Cc1ccco1)c1ncnc2ccc(-c3ccoc3)cc12	-0.2	-5.4	1.7	·	2.5	38.9*
COc1ccc(C(=O)Nc2ccccc2C(=O)Nc2ccncc2)cc1	-10.9	-1.2	-1.2	1.6	3.7	11.9
COc1ccc(C2C(C(=O)c3ccccc3)N3c4ccccc4C=CC3C2[N+](=O)[O-])cc1 (configuration not stated)	·	112.8	36.7*	·	-4.5	-25.1
c1cn2c(-c3ccc(N4CCOCC4)cc3)cncc2n1	1.4	1.4	0.9	·	-9.1	19.1
Cc1oc(-c2ccc(F)cc2)cc1-c1nn2c(-c3ccoc3C)nnc2s1	·	-39.9	39.2*	16.6	1.0	1.6
CC1=C(C(=O)OCC2CCCO2)C(c2ccc(Cl)cc2)NC(=O)N1 (configuration not stated)	5.9	-2.5	-1.1	2.0	0.5	-1.2
C#CCOc1ccc(CNC[C@H]2O[C@@H](n3ccc(N)nc3=O)[C@H](O)[C@@H]2O)cc1	-14.2	5.1	2.9	·	-1.6	6.6
CCCCN(CC)C(=O)c1cc2cc3ccc(OC)cc3nc2o1	0.1	1.6	0.5	-4.3	0.1	56.4*
CCN(CC)CCNC(=O)c1ccc(NC(=O)COc2ccc3c(c2)CCC3)cc1	-4.1	2.5	-1.6	·	5.1	-0.3
COc1cccc(/C=C/C(=O)OCC(=O)NCc2ccco2)c1OC	0.2	-3.4	2.1	0.6	-3.0	14.2
